# Results taken from PMC10193968 (Proceedings of the National Academy of Sciences of the …, 2023).
# pEC50: −log10 of the molar value.
# Legend:
# [1] = system: AncOR5_75 V79L_A143T_A204V; format: cell-based; conditions: 10^−5 M solution; panel of six S. littoralis pheromone compounds
# Summary of the method: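 Mutation introduced into the pCS2+ ancestral-receptor plasmid and confirmed by Sanger sequencing. Capped cRNA made with SP6 from NotI-linearized template, coexpressed with SlitOrco in Xenopus oocytes. Two-electrode voltage-clamp inward currents to six compounds at 10^-5 M, diluted from 0.1 M DMSO stocks into Ringer's (HEPES, pH 7.6). Ringer's with 0.01% DMSO as negative control. Tuning compared by principal component analysis.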
# SlituOR5 [2] = assay: Single-sensillum recordings on Drosophila at1 OSNs expressing SlituOR5; format: cell-based, S. litura; conditions: 10 μg loaded in the stimulus cartridge; panel of 26 pheromone compounds
# AncOR75 = format: cell-based, ancestor of S. littoralis and S. litura; conditions: doses 10 ng to 100 µg in the stimulus cartridge
# Summary of the method: (§1)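 Dose–response by single-sensillum extracellular recording from at1 OSNs of flies expressing the receptor transgene instead of Or67d (UAS-Or crossed to Or67d-GAL4). Flies reared at 25 °C, 12 h:12 h light:dark. Stimuli lasted 500 ms, delivered from filter-paper cartridges loaded with 10 ng to 100 µg pheromone diluted in hexane.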
# AncOR5_75 = format: cell-based, ancestor of S. littoralis and S. litura; conditions: doses 10 ng to 100 µg in the stimulus cartridge
# Summary of the method: as §1
# S. frugiperda males = conditions: presence at 1% in synthetic pheromone blends; cited from earlier work
# SfruOR5 = assay: Two-electrode voltage-clamp on Xenopus oocytes expressing SfruOR5; format: cell-based, S. frugiperda; conditions: 10^–4 M; panel of 13 pheromone compounds; confirms the Drosophila OSN profile
# S. littoralis males = conditions: traps baited with their own sex pheromones; cited from earlier work
# S. litura males = conditions: traps baited with their own sex pheromones; cited from earlier work
# SlitOR5 = assay: Single-sensillum recordings on Drosophila at1 OSNs expressing SlitOR5; format: cell-based, S. littoralis; conditions: 10 μg loaded in the stimulus cartridge; panel of 26 pheromone compounds
# Summary of the method: (§2)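 Receptor expressed in Drosophila at1 OSNs in place of Or67d (UAS-Or × Or67d-GAL4, double homozygous). Flies kept on cornmeal–yeast–agar at 25 °C, 12 h:12 h light:dark. Single-sensillum extracellular recording with 500 ms stimulation from Pasteur-pipette cartridges holding 10 µg compound (hexane dilution) on filter paper. Panel of 26 pheromone compounds. Active if different from solvent alone (one-way ANOVA, Dunnett's post hoc).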
# SlitOR75 = assay: Single-sensillum recordings on Drosophila at1 OSNs expressing SlitOR75; format: cell-based, S. littoralis; conditions: 10 μg loaded in the stimulus cartridge; panel of 26 pheromone compounds
# Summary of the method: as §2
# SlituOR75 = assay: Single-sensillum recordings on Drosophila at1 OSNs expressing SlituOR75; format: cell-based, S. litura; conditions: 10 μg loaded in the stimulus cartridge; panel of 26 pheromone compounds
# Summary of the method: as §2
# AncOR5 [3] = assay: Single-sensillum recordings on Drosophila at1 OSNs expressing resurrected AncOR5; format: cell-based, ancestor of S. littoralis and S. litura; conditions: 10 μg loaded in the stimulus cartridge; panel of 26 pheromone compounds
# AncOR5 [4] = assay: Two-electrode voltage-clamp on Xenopus oocytes coexpressing AncOR5 and SlitOrco; format: cell-based, ancestor of S. littoralis and S. litura
# AncOR5_75_mut8x = format: cell-based; conditions: read-out: EC50, AncOR5_75_mut8x; Xenopus oocytes, concentrations 10^–8 to 10^–4 M
# SlituOR5 [5] = assay: Two-electrode voltage-clamp on Xenopus oocytes expressing SlituOR5; format: cell-based, S. litura; conditions: 10^–4 M; panel of 13 pheromone compounds; confirms the Drosophila OSN profile
# SexiOR5 = assay: Two-electrode voltage-clamp on Xenopus oocytes expressing SexiOR5; format: cell-based, S. exigua; conditions: 10^–4 M; panel of 13 pheromone compounds; confirms the Drosophila OSN profile
# S. exigua males = conditions: cited from earlier work
# [6] = system: S. littoralis and S. litura males; conditions: detection of the compound; cited from earlier work
smiles,measurement,setting,value
"C/C=C/C/C=C\CCCCCCCCOC(C)=O [(Z,E)-9,12-14:OAc, (Z,E)-9,12-tetradecadienyl acetate]","Inward current, triple-mutant V79L_A143T_A204V",[1],narrow tuning
"CC/C=C\C=C/CCCCCCCCOC(C)=O [(Z,Z)-9,11-14:OAc, (Z,Z)-9,11-tetradecadienyl acetate]",Action potential frequency of at1 OSNs expressing SlituOR5,SlituOR5 [2],significant yet minor response
same,"Activation threshold / sensitivity, dose–response of AncOR75",AncOR75,best ligand
same,"Activation threshold / sensitivity, dose–response of AncOR5_75",AncOR5_75,best ligand
"CC/C=C/CCCCCCCCCCOC(C)=O [(E)-11-14:OAc, (E)-11-tetradecenyl acetate]",Proportion of males approaching the source in wind tunnel,S. frugiperda males,strongly increased the proportion of males approaching the source
"CC/C=C\CCCCCCCCCCOC(C)=O [(Z)-11-14:OAc, (Z)-11-tetradecenyl acetate]","Response spectrum (inward current), SfruOR5",SfruOR5,best SfruOR5 ligands
same,Proportion of males approaching the source in wind tunnel,S. frugiperda males,strongly increased the proportion of males approaching the source
"CCCC/C=C\CCCCCCCCO [(Z)-9-14:OH, (Z)-9-tetradecen-1-ol]",Effect on trap catches of S. littoralis males,S. littoralis males,reduces catches in traps
same,Effect on trap catches of S. litura males,S. litura males,reduces catches in traps
"CC/C=C/C=C\CCCCCCCCOC(C)=O [(Z,E)-9,11-14:OAc, (Z,E)-9,11-tetradecadienyl acetate]",Action potential frequency of at1 OSNs expressing SlitOR5,SlitOR5,strong responses
same,Action potential frequency of at1 OSNs expressing SlituOR5,SlituOR5 [2],strong responses
same,Action potential frequency of at1 OSNs expressing SlitOR75,SlitOR75,low responses
same,Action potential frequency of at1 OSNs expressing SlituOR75,SlituOR75,low responses
same,Action potential frequency of at1 OSNs expressing AncOR5,AncOR5 [3],responded specifically
same,"Activation threshold / sensitivity, dose–response of AncOR75",AncOR75,same activation threshold as AncOR5
same,"Activation threshold / sensitivity, dose–response of AncOR5_75",AncOR5_75,same activation threshold as AncOR5
same,"Inward current, AncOR5","AncOR5 [4]; 10^−5 M solution, panel of six S. littoralis pheromone compounds",specifically responded
same,pEC50,"AncOR5 [4]; read-out: EC50, AncOR5, Xenopus oocytes, concentrations 10^–8 to 10^–4 M",5.96
same,pEC50,AncOR5_75_mut8x,6.40
same,"Response spectrum (inward current), SlituOR5",SlituOR5 [5],narrowly tuned
same,"Response spectrum (inward current), SfruOR5",SfruOR5,can bind
same,"Response spectrum (inward current), SexiOR5",SexiOR5,can bind
same,Effect on trap catches of S. exigua males,S. exigua males,decreases trap catches
same,Male attraction,[6],necessary and sufficient to trigger male attraction
